PubChem BioAssay AID2648 (Johns Hopkins Ion Channel Center, 2010)
Among all 310,000 compounds or so, about 1,100 (0.35%) were called active.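 How the source made its calls: active means fluorescence ratio B-score, a plate-corrected score, at least three library SD, with initial intensity B-score within 5 SD; inactive means the rest.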 The list comes from a sample in which actives are over-represented; it also holds similar structures and randomly drawn compounds.

Target: Potassium voltage-gated channel subfamily KQT member 1 (Homo sapiens) (UniProt P51787)
Test: human KCNQ1 current enhancers – cell-based, thallium flux, high-throughput, primary screen (AID 2648)
Settings: CHO-K1 KCNQ1, thallium flux FluxOR fluorescence, at 10 µM; stronger effect = higher value
In short: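 System: CHO-K1 cells stably expressing KCNQ1 / Medium: assay buffer for compound exposure, DMSO matched across wells / Reagent: thallium- and potassium-containing depolarizing buffer / Compound: one concentration, matched DMSO / Incubation: 20 min compound pretreatment at room temperature / Measured by: kinetic FluxOR fluorescence, 10 s baseline plus 110 s post-stimulus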

Sequence of Potassium voltage-gated channel subfamily KQT member 1 (Homo sapiens) (P51787 whole entry, looked up): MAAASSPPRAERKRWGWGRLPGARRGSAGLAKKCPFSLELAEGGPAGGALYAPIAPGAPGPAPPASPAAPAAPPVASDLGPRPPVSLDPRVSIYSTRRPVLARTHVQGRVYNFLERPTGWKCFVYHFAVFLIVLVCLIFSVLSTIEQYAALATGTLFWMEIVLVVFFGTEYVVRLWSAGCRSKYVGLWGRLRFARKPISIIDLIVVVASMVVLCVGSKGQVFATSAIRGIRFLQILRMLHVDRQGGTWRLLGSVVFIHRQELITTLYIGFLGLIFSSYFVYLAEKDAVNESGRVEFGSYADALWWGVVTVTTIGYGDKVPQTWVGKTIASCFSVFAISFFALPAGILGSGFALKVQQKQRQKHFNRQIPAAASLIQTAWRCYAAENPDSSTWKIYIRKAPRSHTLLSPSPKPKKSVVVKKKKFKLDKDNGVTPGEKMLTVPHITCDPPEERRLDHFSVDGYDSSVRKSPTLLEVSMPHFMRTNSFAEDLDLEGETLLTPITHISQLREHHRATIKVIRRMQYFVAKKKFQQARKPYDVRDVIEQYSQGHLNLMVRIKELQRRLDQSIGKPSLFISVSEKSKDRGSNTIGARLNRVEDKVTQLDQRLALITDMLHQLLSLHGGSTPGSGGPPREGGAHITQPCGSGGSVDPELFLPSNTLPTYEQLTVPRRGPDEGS

| Compound | B-score |
| --- | --- |
| Oc1ccc2ccccc2c1N=Nc1nccs1 | 21 (active) |
| N#Cc1nc(N)nc(N(c2ccccc2)c2ccccc2)n1 | inactive |
| O=c1/c(=C/c2ccc(CNS(=O)(=O)c3ccccc3)o2)sc2n1CCN=2 | inactive |
| CCC1(C)Cc2c(sc3[nH]c(=S)n(Cc4ccccc4)c(=O)c23)CO1 (stereo not drawn) | 57 (active) |
| Cc1cccc(NC(=O)c2ccc([N+](=O)[O-])o2)c1 | inactive |
| COC(=O)C1CCN(C(=O)c2ccc3oc(Cc4ccc(Cl)cc4)nc3c2)CC1 | inactive |
| CCOC(=O)C1=C(C)Nc2sc(C(=O)c3ccc(Br)cc3)c(N)c2C1c1ccc(C(=O)OC)cc1 (stereo not drawn) | inactive |
| COc1cccc2sc(NNC(=O)c3nc4ccccc4s3)nc12 | 28 (active) |
| Cc1cccc(C(=O)NCCCN(C)CCCNC(=O)c2cccc(C)c2)c1 | inactive |
| O=c1[nH]cnc2c1c(-c1ccccc1)cn2-c1ccc(F)cc1 | inactive |
| Cc1ccn2c(=O)c(C(=O)NCCC3=CCCCC3)c(O)nc2c1 | inactive |
| Cc1ccc(O)c(NC(=O)COc2cc(C)ccc2C)c1 | inactive |
| CCCCn1c(N)c(N(CCC(C)C)C(=O)CC2OC(=O)c3ccccc32)c(=O)[nH]c1=O (stereo not drawn) | inactive |
| O=C(O)C1CCCN1S(=O)(=O)c1ccc(Br)cc1 (stereo not drawn) | inactive |
| COC(=O)Cc1cnc(NC(=O)CSc2nc(C(C)C)cc(=O)[nH]2)s1 | inactive |
| Cc1cccc(NC(=S)NCCN(C2CCCCC2)C2CCCC2)c1 | inactive |
| O=C(Cn1cncn1)N/N=C/c1c2ccccc2cc2ccccc12 | inactive |
| COCCNC(=O)CCCN1C(=O)c2ccccc2Sc2ncccc21 | inactive |
| COc1cc2ccccc2cc1C(=O)N(CCN(C)C)c1nc2c(F)cccc2s1 | inactive |
| NC(=O)c1c(Nc2nc3c(F)cccc3s2)sc2c1CCCC2 | inactive |
| CCc1[nH]nc(C(=O)N2CCCC(CNS(=O)(=O)c3cccs3)C2)c1C (stereo not drawn) | inactive |
| O=c1c(-c2cccc(Cl)c2)c[nH]n1-c1ccccc1 | inactive |
| Cc1cccc(C(=O)NC(=S)N(C)C2CCCCC2)c1 | 16 (active) |
